Data as given in ChEMBL document CHEMBL1138547, “Synthesis, biological evaluation and 2D-QSAR analysis of benzoxazoles as antimicrobial agents” (2009).
In brackets after ≈: the same amount, converted by molar mass.

Assays:
Format in all cases: functional
Klebsiella pneumoniae [1] = test: Antimicrobial activity against multidrug-resistant Klebsiella pneumoniae after 24 hrs
Method in brief: (§1)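 Twofold serial broth dilution in Mueller-Hinton broth. MHB was used both to dilute the bacterial suspension and for the twofold compound dilutions, giving 10^3 cfu/ml bacteria per well after inoculation. Solvent, medium and organism-only wells served as controls. Each organism was run in triplicate.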

Escherichia coli [2] = test: Antimicrobial activity against Escherichia coli ATCC 25922 after 24 hrs; settings: ATCC 25922, 24 h
Method in brief: (§2)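 MIC by twofold serial dilution in Mueller-Hinton broth (MHB); MHB also used to dilute the bacterial suspension. Wells held 10^3 cfu/ml bacteria after inoculation. Controls: 80% DMSO, 20% EtOH, methanol, DMSO, PBS, organism alone and medium alone. Triplicate in each run. MIC taken as the lowest concentration completely inhibiting macroscopic growth.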

Candida albicans [3] = test: Antimicrobial activity against Candida albicans ATCC 10231 after 24 to 48 hrs
Method in brief: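 Twofold serial dilution following CLSI M27-A. Yeast suspension made at 10^4 cfu/ml by diluting a fresh culture at McFarland 0.5 (10^6 cfu/ml). Inoculated into the diluted compound, incubated at 35 °C in a humid chamber, read after 48 h. Triplicate in each run. MIC is the lowest concentration completely inhibiting macroscopic growth.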

Pseudomonas aeruginosa = test: Antimicrobial activity against Pseudomonas aeruginosa ATCC […] after 24 hrs; method in brief: as §2
Klebsiella pneumoniae [4] = test: Antimicrobial activity against Klebsiella pneumoniae RSHM 574 after 24 hrs; settings: RSHM 574, 24 h; method in brief: as §2
Staphylococcus aureus [5] = test: Antimicrobial activity against Staphylococcus aureus ATCC 25923 after 24 hrs; settings: ATCC 25923, 24 h; method in brief: as §1
Bacillus subtilis [6] = test: Antimicrobial activity against Bacillus subtilis ATCC 6633 after 24 hrs; settings: for MIC: Bacillus subtilis, ATCC 6633, 24 h; method in brief: as §2
Bacillus subtilis [7] = test: Antimicrobial activity against ceftriazone-resistant Bacillus subtilis after 24 hrs; method in brief: as §1
Candida albicans [8] = test: Antimicrobial activity against multidrug-resistant Candida albicans isolates after 24 to 48 hrs
Method in brief: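 Yeast broth microdilution following CLSI M27-A, with Sabouraud dextrose medium noted for antifungal assays. Fresh cultures at McFarland 0.5 (10^6 cfu/ml) were diluted to 10^4 cfu/ml and inoculated into twofold compound dilutions. Trays were incubated at 35 °C in a humid chamber and read at 48 h, in triplicate. MIC was the lowest concentration giving complete macroscopic growth inhibition.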

Escherichia coli [9] = test: Antimicrobial activity against multidrug-resistant Escherichia coli after 24 hrs; method in brief: as §1
Staphylococcus aureus [10] = test: Antimicrobial activity against multidrug-resistant Staphylococcus aureus after 24 hrs; method in brief: as §1

SMILES	MIC (Klebsiella pneumoniae [1]) [µg/mL]	MIC (Escherichia coli [2]) [µg/mL]	MIC (Candida albicans [3]) [µg/mL]	MIC (Pseudomonas aeruginosa) [µg/mL]	MIC (Klebsiella pneumoniae [4]) [µg/mL]	MIC (Staphylococcus aureus [5]) [µg/mL]	log(1/C) (Bacillus subtilis [6])	MIC (Bacillus subtilis [6]) [µg/mL]	MIC (Bacillus subtilis [7]) [µg/mL]	MIC (Candida albicans [8]) [µg/mL]	MIC (Escherichia coli [9]) [µg/mL]	MIC (Staphylococcus aureus [10]) [µg/mL]
CCc1ccc(-c2nc3cc([N+](=O)[O-])ccc3o2)cc1	100 (≈ 373 µM)	50 (≈ 186 µM)	50 (≈ 186 µM)	50 (≈ 186 µM)	50 (≈ 186 µM)	100 (≈ 373 µM)	3.73	50 (≈ 186 µM)	25 (≈ 93.2 µM)	100 (≈ 373 µM)	100 (≈ 373 µM)	100 (≈ 373 µM)
Cc1ccc(Cc2nc3cc(N)ccc3o2)cc1	100 (≈ 420 µM)	50 (≈ 210 µM)	100 (≈ 420 µM)	50 (≈ 210 µM)	50 (≈ 210 µM)	100 (≈ 420 µM)	4.28	12.5 (≈ 52.5 µM)	25 (≈ 105 µM)	50 (≈ 210 µM)	50 (≈ 210 µM)	100 (≈ 420 µM)
Nc1ccc2oc(-c3ccc(F)cc3)nc2c1	100 (≈ 438 µM)	50 (≈ 219 µM)	50 (≈ 219 µM)	50 (≈ 219 µM)	50 (≈ 219 µM)	50 (≈ 219 µM)	3.96	25 (≈ 110 µM)	50 (≈ 219 µM)	50 (≈ 219 µM)	100 (≈ 438 µM)	100 (≈ 438 µM)
O=[N+]([O-])c1ccc2nc(-c3ccc(Br)cc3)oc2c1	100 (≈ 313 µM)	50 (≈ 157 µM)	100 (≈ 313 µM)	50 (≈ 157 µM)	50 (≈ 157 µM)	100 (≈ 313 µM)	4.407	12.5 (≈ 39.2 µM)	50 (≈ 157 µM)	50 (≈ 157 µM)	25 (≈ 78.3 µM)	400 (≈ 1250 µM)
CCc1ccc(-c2nc3ccc(N)cc3o2)cc1	100 (≈ 420 µM)	50 (≈ 210 µM)	50 (≈ 210 µM)	50 (≈ 210 µM)	50 (≈ 210 µM)	100 (≈ 420 µM)	3.678	50 (≈ 210 µM)	100 (≈ 420 µM)	50 (≈ 210 µM)	100 (≈ 420 µM)	100 (≈ 420 µM)
Nc1ccc2nc(Cc3ccc(Br)cc3)oc2c1	100 (≈ 330 µM)	50 (≈ 165 µM)	50 (≈ 165 µM)	50 (≈ 165 µM)	50 (≈ 165 µM)	100 (≈ 330 µM)	4.084	25 (≈ 82.5 µM)	50 (≈ 165 µM)	100 (≈ 330 µM)	100 (≈ 330 µM)	100 (≈ 330 µM)
Nc1ccc2oc(-c3ccccc3)nc2c1	100 (≈ 476 µM)	50 (≈ 238 µM)	100 (≈ 476 µM)	50 (≈ 238 µM)	50 (≈ 238 µM)	100 (≈ 476 µM)	4.226	12.5 (≈ 59.5 µM)	50 (≈ 238 µM)	50 (≈ 238 µM)	50 (≈ 238 µM)	100 (≈ 476 µM)
CC(C)(C)c1ccc(-c2nc3ccc([N+](=O)[O-])cc3o2)cc1	100 (≈ 337 µM)	50 (≈ 169 µM)	50 (≈ 169 µM)	50 (≈ 169 µM)	50 (≈ 169 µM)	100 (≈ 337 µM)	3.773	50 (≈ 169 µM)	100 (≈ 337 µM)	100 (≈ 337 µM)	100 (≈ 337 µM)	100 (≈ 337 µM)
Nc1ccc2nc(Cc3ccc(Cl)cc3)oc2c1	100 (≈ 387 µM)	50 (≈ 193 µM)	50 (≈ 193 µM)	25 (≈ 96.6 µM)	50 (≈ 193 µM)	100 (≈ 387 µM)	4.32	12.5 (≈ 48.3 µM)	25 (≈ 96.6 µM)	50 (≈ 193 µM)	100 (≈ 387 µM)	100 (≈ 387 µM)
O=[N+]([O-])c1ccc2nc(Cc3ccc(F)cc3)oc2c1	100 (≈ 367 µM)	50 (≈ 184 µM)	100 (≈ 367 µM)	50 (≈ 184 µM)	50 (≈ 184 µM)	100 (≈ 367 µM)	4.338	12.5 (≈ 45.9 µM)	100 (≈ 367 µM)	50 (≈ 184 µM)	50 (≈ 184 µM)	100 (≈ 367 µM)
